Assay results taken from PMC3823501 (Cancer research, 2013).
Where two headings read alike, the source gives them in different places.

Key:
[1] = tested on: TOV-112D tumor xenograft; experiment: TOV-112D tumor xenograft in mice; type: in vivo, mouse; conditions: 200, 300, or 400 mg/kg/day oral, 7 days
Procedure, shortened: (§1)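 Female NSG (NOD/SCID/IL2Rgamma null) mice, 8–10 weeks old, received 5×10^6 MOLT-4 or TOV-112D cells subcutaneously in the right flank. Tumour volume was taken as 0.5×l×w2. Once tumours reached about 70 mm3, test compound in 30% solutol was given daily by gavage on a one- or two-dose schedule. Mice were sacrificed on day 28 after implantation; 4 animals/group, mean ± SD.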

[2] = tested on: KB-Gem cells; experiment: 72 h viability assay, gemcitabine-resistant KB clone; type: cell-based; conditions: Homo sapiens, read-out: IC50, toxicity assay
Procedure, shortened: (§2)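 72 h MTS viability test (CellTiter 96 AQueous) on 10 replicate wells per condition, following the kit instructions. IC50 is the concentration that lowers viability to 50% of the DMSO control. KB cells were grown in RPMI 1640 with 10% FBS and 1% penicillin-streptomycin at 37°C in humidified 5% CO2. KB-HURs and KB-Gem are KB-derived resistant clones.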

[3] = target: T1, RNR in MOLT-4 tumor xenografts (Homo sapiens, UniProt P31350); experiment: RNR activity in extracts of MOLT-4 tumor xenografts; type: in vivo, mouse; conditions: mice treated for 12 days, 100 mg/kg
T1 sequence (P31350 1-389): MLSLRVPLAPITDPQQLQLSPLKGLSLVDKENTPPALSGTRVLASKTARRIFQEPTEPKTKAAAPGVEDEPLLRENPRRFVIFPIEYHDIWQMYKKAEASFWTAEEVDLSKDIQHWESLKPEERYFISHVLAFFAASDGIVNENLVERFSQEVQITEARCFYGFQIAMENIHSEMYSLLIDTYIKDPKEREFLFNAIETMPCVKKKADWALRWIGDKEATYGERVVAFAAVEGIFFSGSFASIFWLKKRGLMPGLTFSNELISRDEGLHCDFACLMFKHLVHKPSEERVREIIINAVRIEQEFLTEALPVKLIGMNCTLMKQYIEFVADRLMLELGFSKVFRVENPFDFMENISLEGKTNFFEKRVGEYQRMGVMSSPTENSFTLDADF
Procedure, shortened: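 RNR activity was measured in extracts of subcutaneous MOLT-4 xenografts from NSG mice dosed orally for 12 days with vehicle (solutol-15) or 100 mg/kg test compound.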

[4] = tested on: NCI broad panel of 60 human cancer cell lines; experiment: NCI 60 human cancer cell line panel, MTT cytotoxicity; type: cell-based; conditions: 10 µM
[5] = target: T2, recombinant hRRM2/hRRM1 (Homo sapiens, UniProt P31350); experiment: [3H] CDP reduction assay, recombinant hRRM2/hRRM1; type: biochemical
T2 sequence (P31350 1-389): T1 sequence (P31350 1-389)

[6] = tested on: KBHURs cells; experiment: Real-time cell proliferation; type: cell-based, human; conditions: COH29 2–250 µM
Procedure, shortened: (§3)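 Cell proliferation was followed by real-time electronic cell sensing (RT-CES, W200 16X) with 2,500 cells seeded per well. From 24 h after seeding, the cell index was recorded every half hour for 120 hours. Quadruplicate samples were used, and traces show the mean of 4 replicates.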

[7] = tested on: dNTP pools in MOLT-4 tumor xenografts; experiment: Intratumoral dNTP pools of MOLT-4 tumor xenografts; type: in vivo, mouse; conditions: MOLT-4 xenografts, treated vs. control
[8] = tested on: KB cells; experiment: Real-time cell proliferation; type: cell-based, human; conditions: 20 µM COH29, 20 µM Gem or 1 mM HU
Procedure, shortened: as §3

[9] = target: T3, endogenously expressed RNR in KB cells (Homo sapiens, UniProt P31350); experiment: RNR activity in cell lysates of KB cells; type: cell-based; conditions: 24 h incubation, 10 µM
T3 sequence (P31350 1-389): T1 sequence (P31350 1-389)

[10] = target: T4, C-terminal truncated hRRM2 (Homo sapiens, UniProt P31350); experiment: Surface plasmon resonance, C-terminal truncated hRRM2; type: binding; conditions: 0.0 – 50.0 µM compound
T4 sequence (P31350 1-348 limits assumed): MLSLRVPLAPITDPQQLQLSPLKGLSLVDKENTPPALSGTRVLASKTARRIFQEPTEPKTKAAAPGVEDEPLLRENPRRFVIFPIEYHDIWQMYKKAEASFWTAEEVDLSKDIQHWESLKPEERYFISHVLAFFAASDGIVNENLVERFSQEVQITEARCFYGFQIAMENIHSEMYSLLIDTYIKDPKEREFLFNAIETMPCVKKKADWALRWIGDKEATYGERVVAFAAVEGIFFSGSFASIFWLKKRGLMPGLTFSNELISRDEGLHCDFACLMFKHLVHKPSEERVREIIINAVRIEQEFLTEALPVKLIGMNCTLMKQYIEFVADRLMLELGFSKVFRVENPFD
Procedure, shortened: (§4)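 Surface plasmon resonance on a Biacore […], with full-length or C-terminally truncated hRRM2 immobilised on CM4 sensor chips. Test compound was injected at 0.0–50.0 µM and binding was read from sensorgrams.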

[11] = tested on: hRRM2 protein level in TOV-112D cells; experiment: Western blot of hRRM2 protein level, TOV-112D cells; type: cell-based, human; conditions: 20 µM
Procedure, shortened: (§5)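 KB and TOV-112D cells were treated with 20 µM test compound for a series of times. Lysates were western blotted for hRRM2, with β-actin as loading control.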

[12] = tested on: KB cells; experiment: 72 h MTS viability assay, KB cells; type: cell-based, human
Procedure, shortened: as §2

[13] = target: T5, RRM1-RRM2 interaction (Homo sapiens, UniProt P31350); type: binding
T5 sequence (P31350 1-389): T1 sequence (P31350 1-389)
Procedure, shortened: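 Surface plasmon resonance on a Biacore […] with hRRM2 immobilised on a CM4 chip. hRRM1 (0–1 µM) binding was first confirmed and a KD derived. A fixed 0.5 µM hRRM1 was then co-injected with test compound at 0–50 µM, and sensorgrams were read.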

[14] = tested on: KB cells; experiment: Cell cycle and apoptosis by flow cytometry, KB cells; type: cell-based, human
Procedure, shortened: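 After 48 h of treatment, KB cells were analysed on a FACScalibur flow cytometer. Propidium iodide staining gave cell-cycle distribution and Annexin V signal gave apoptosis.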

[15] = Tolerability in mice; type: in vivo; conditions: up to a daily dose of 500 mg/kg
[16] = target: T6, immobilized full-length hRRM2 (Homo sapiens, UniProt P31350); experiment: Surface plasmon resonance, immobilized full-length hRRM2; type: binding; conditions: 0.0 – 50.0 µM compound
T6 sequence (P31350 1-389): T1 sequence (P31350 1-389)
Procedure, shortened: as §4

[17] = tested on: dNTP pools in MOLT-4 cells; experiment: dNTP pools in MOLT-4 cells; type: cell-based, human; conditions: 10 µM, by 24 h
Procedure, shortened: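 MOLT-4 cells were exposed to 10 µM test compound or left untreated (control). dATP, dCTP and dGTP levels were measured after 4, 8 and 24 h.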

[18] = tested on: MOLT-4 tumor xenograft; experiment: MOLT-4 tumor xenograft in mice; type: in vivo, mouse; conditions: twice-daily oral dosing 50 mg/kg and 100 mg/kg, Day 12
Procedure, shortened: as §1

[19] = tested on: NHDF cells; experiment: 72 h viability assay, normal dermal fibroblasts; type: cell-based; conditions: Homo sapiens, read-out: IC50, viability
[20] = tested on: hRRM2 protein level in KB cells; experiment: Western blot of hRRM2 protein level, KB cells; type: cell-based, human; conditions: 20 µM
Procedure, shortened: as §5

[21] = tested on: KB-Gem cells; experiment: Real-time cell proliferation; type: cell-based, human; conditions: COH29 2–250 µM
[22] = tested on: KB-HURs cells; experiment: 72 h viability assay, HU-resistant KB clone; type: cell-based, human
Procedure, shortened: as §2

[23] = Pharmacokinetics in mice, HPLC-MS/MS of plasma; type: in vivo, mouse
Procedure, shortened: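 Mice received 800 mg/kg test compound orally or intravenously. Plasma levels were measured by HPLC-tandem mass spectrometry (Agilent 1100 capillary LC with triple-quadrupole MS). Oral bioavailability was derived by comparison with the intravenous route.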

[24] = patients; cited from earlier work
[25] = tested on: KB-HURs cells; conditions: cited from earlier work
[26] = Homo sapiens, KB, read-out: IC50, cell proliferation/viability
[27] = female, Balb/c nude, mouse, plasma, po, 800 mg/kg

In the case of O=C(Nc1nc(-c2ccc(O)c(O)c2)c(-c2ccccc2)s1)c1ccc(O)c(O)c1 [COH29, N-(4–(3,4-dihydroxyphenyl)-5-phenylthiazol-2-yl)-3,4-dihydroxybenzamide], the “TOV-112D tumor xenograft growth” value [1] is reported as “dose-dependent inhibition”, the IC50 [2] is reported as 8 µM and the “RNR activity in extracts of MOLT-4 tumor xenografts” value [3] is reported as “dramatically lower”. For the same molecule, the “cytotoxicity in NCI 60 panel” value [4] was “Impressive inhibition of most of the cancer cell lines”, the IC50 [5] was 16 µM and the “real-time growth of KBHURs” value [6] was “remained sensitive”. For the same molecule, the “intratumoral dNTP pools” value [7] was “decreased”, the “real-time KB cell growth after addition at 24 h” value (shortened to “real-time KB cell growth”) [8] was “essentially halted” and the “decrease of endogenously expressed RNR activity” value [9] was “approximately 50%”. The “binding after removal of 41 C-terminal amino acids from hRRM2” value [10] was “greatly decreased”, the hRRM2 protein level [11] was “unaffected” and the IC50 [12, 26] was 8 µM. The “effect on RRM1-RRM2 binding” value ([13]; 0.5 µM RRM1, 0 – 50 µM compound) was “interfered with RRM1-RRM2 binding in a dose-dependent manner”, the “effect on RRM1-RRM2 interaction at low dose” value ([13]; 12.5 µM compound, 0.5 µM RRM1) was “enhanced RRM1-RRM2 interaction” and the “effect on RRM1-RRM2 complex at higher dose” value ([13]; > 25µM compound, 0.5 µM RRM1) was “disrupted the complex”. For the same molecule, the apoptosis [14] was “underwent apoptosis”, the cell cycle distribution ([14]; 48 h treatment) was “arrested at S-phase” and the “tolerability, side effects” value [15] was “no appreciable side effects”. The “interaction with immobilized full-length hRRM2 (sensorgram)” value [16] was “dose-dependent interaction”, the “levels of dATP, dCTP and dGTP” value [17] was “all pools were greatly decreased” and the “MOLT-4 tumor xenograft growth” value [18] was “dose-dependent inhibition”. For the same molecule, the IC50 [19] was 82 µM, the hRRM2 protein level [20] was “unaffected” and the “real-time growth of KB-Gem” value [21] was “cytotoxic activity is strong and is unaffected by Gem resistance”. The IC50 ([22]; Homo sapiens, read-out: IC50, toxicity assay) was 8 µM, the peak plasma concentration ([23]; PO 800 mg/kg in 30% solutol, female Balb/c nude mice) was 10 µM and the Tmax [23, 27] was 30 min. The concentration at 24 h [23, 27] was roughly 200 nM.
For NC(=O)NO [HU, hydroxyurea], the “real-time KB cell growth” value [8] was “cell growth continued”, the IC50 ([12]; read-out: IC50, cell proliferation/viability, KB cells) was 180 µM and the IC50 ([22]; read-out: IC50, toxicity assay, KB-HURs) was 320 µM.
In the case of Nc1ccn([C@@H]2O[C@H](CO)[C@@H](O)C2(F)F)c(=O)n1 [Gem, gemcitabine], the IC50 [2] is reported as 1000 µM, the “real-time KB cell growth” value [8] is reported as “cell growth continued” and the IC50 [12, 26] is reported as 9 µM.
In the case of NC(=S)NN=Cc1ncccc1N [3-AP, 3-aminopyridine-2-carboxaldehyde thiosemicarbazone], the “toxicities reported from the phase I trial” value [24] is given as “hypoxia, respiratory distress, and methemoglobulinemia” and the “activity in KBHURs” value [25] is given as “active”.
